Our source for the cytotoxicity values is ChEMBL document CHEMBL4513216, “Probing the Open Global Health Chemical Diversity Library for Multistage-Active Starting Points for Next-Generation Antimalarials” (ACS Infect Dis, 2020).

This data set can be described thus: Toxicity liver stage against HepG2, at 10uM. It is filed as cell-based. Also noted: test concentration 10 uM, cell line HepG2-A16-CD81EGFP. Conditions: human, HepG2-A16-CD81EGFP cells; read-out: INHIBITION
In a few lines: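 Uninfected HepG2-A16-CD81EGFP cells, 3 × 10^3 per well, 1536-well, plated on prespotted compound at 10 μM final, parasite-free screening media added to match infected plates; puromycin 10 μM positive, DMSO 0.5% negative; run in parallel with 48 h PbLuc assay at 37 °C, 5% CO2; viability by CellTiter-Glo luminescence, normalized to controls.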
For `O=C(NCC(F)(F)C(F)F)c1ccncc1`, the cytotoxicity at 10 µM was 10.3%.
As to `O=C(C1CC=CC1)N1CC[C@@H]2O[C@H](COCC3CCOCC3)CC[C@@H]21`, the cytotoxicity at 10 µM is -0.0499%.
For the compound `O=C(c1ccc[nH]1)N1CCC2(CC1)COCCN(c1nccs1)C2`, the cytotoxicity at 10 µM amounted to 12.8%.
To `COCC1CN(Cc2c(C)noc2C)Cc2cn(C)nc21` (configuration not stated) belongs 13.2%; to `O=c1[nH]c2nc(N3CCCCCC3)ncc2c(=O)n1-c1cccc(F)c1`, 6.39%.
As to `O=C(c1ccccn1)N1CCN(c2ccc(-c3cccnc3)nn2)CC1`, the cytotoxicity at 10 µM was determined as 2.84%.
For `Cn1nc(C(=O)NCc2ccc(F)cc2)c2c1CCS(=O)(=O)C2`, the cytotoxicity at 10 µM was found to be 8.02%.
Turning to `Cc1nn(C(C)C)c2cnn(CC(=O)N3CCN(C)CC3)c12`, the cytotoxicity at 10 µM is 9.51%.
The same measure for `CCn1nc(C)c2ncnc(NCCN3CCOCC3)c21`: 8.93%; for `CCC1CNCc2cc3c(C)ccc(C)c3nc2O1` (configuration not stated): -4.22%; for `O=S(=O)(c1ccccc1Cl)N1CCCC(c2ncc[nH]2)C1` (configuration not stated): 5.48%.
To `Cc1noc(C)c1CS(=O)(=O)Cc1nc(C2CC2)no1` belongs 3.37%; to `CN(CCCNC(=O)c1ccc(C#N)cc1)CC(F)(F)F`, 5.12%; to `COC(=O)C1CN(Cc2nc(C(C)(C)C)cs2)C[C@@H](C)O1` (some centres not stated), -8.22%.
The same measure for `CC(=O)c1c(F)cccc1NC1CCN(C(=O)CC(C)C)CC1`: 22.6%.
`O=C(C1CC(=O)N(c2ccccc2Br)C1)N1CCCCCC1` (configuration not stated): the cytotoxicity at 10 µM stood at 8.52%.
Regarding `COc1ccc(NC(C)C(=O)N2CCN(c3ccccc3)CC2)cn1` (configuration not stated), the cytotoxicity at 10 µM is 9.75%.
As for `Cc1nc(C(C)(C)NC(=O)Nc2ccncc2)no1`, the cytotoxicity at 10 µM is 9.32%.
For the compound `Cc1n[nH]c(C2CN(CC(=O)NCCc3ccccc3)CCO2)n1` (configuration not stated), the cytotoxicity at 10 µM stood at 10.2%.
For `Cc1c(CC(=O)N2CCN(C(C)C)CC2)nnn1-c1ccccc1`, the cytotoxicity at 10 µM was -3.64%.
To `COCCc1noc(CN2CCCC2c2noc(C(C)C)n2)n1` (configuration not stated) belongs -11.5%.
Take `Fc1ccc(CN2CCCCC2Cn2cncn2)c2ncccc12` (configuration not stated): the cytotoxicity at 10 µM is 6.95%.
On to `Cc1nc(C)c(C(=O)N2CCCC(n3ccnc3C)C2)s1` (configuration not stated), for which the cytotoxicity at 10 µM was -5.19%.
To `Cc1ccc(C(=O)N(C)Cc2cc(Br)cs2)cn1` belongs 9.06%; to `CS(=O)(=O)c1ccc(C(=O)N2CCCC(n3cncn3)C2)o1` (configuration not stated), 7.85%; to `CSCC(C)(O)CNc1cccc(F)c1C(C)=O` (configuration not stated), 2.19%.
In the case of `CC(C)(C)CC(=O)NCC(=O)Nc1ccn(Cc2cccnc2)n1`, the cytotoxicity at 10 µM was found to be 15.4%.
Regarding `CCN(Cc1ccc(F)cc1Cl)C1CCS(=O)(=O)C1` (configuration not stated), the cytotoxicity at 10 µM is 14.9%.
Turning to `O=C(NCCC1CC1)NCc1cccc(-n2ccnc2)c1`, the cytotoxicity at 10 µM is 19.7%.
To `CS(=O)(=O)NCCCNC(=O)c1cccnc1O` belongs -17.7%; to `CCCNC(=O)CCNC(=O)Cc1nc(-c2ccco2)oc1C`, 23.7%; to `CCOC(C)c1nc(CN2CCN(c3nccc(C)n3)CC2)cs1` (configuration not stated), -8.89%.
As to `O=C(NC1CCCC1)NC1CCC(C(=O)N2CCSCC2)CC1` (configuration not stated), the cytotoxicity at 10 µM came to 3.58%.
In the case of `COCCc1noc(CNC2CCCN(c3cccnn3)C2)n1` (configuration not stated), the cytotoxicity at 10 µM was -13.7%.
Consider `CS(=O)(=O)c1ccc(OCCNCc2cccc(F)c2)cc1`, for which the cytotoxicity at 10 µM was -9.06%.
To `O=C(C1CCOC1)N1CC2(CCN(c3ccccc3)C2)C1` (configuration not stated) belongs 9.88%.
Consider `CC(=O)N1CCO[C@@H]2CN(S(=O)(=O)c3cccs3)CC[C@@H]2C1`, for which the cytotoxicity at 10 µM stood at 7.66%.
For the compound `Cn1ccc(C(=O)NC2CCC23CCN(C(=O)C2CCOCC2)CC3)c1` (configuration not stated), the cytotoxicity at 10 µM was -81.4%.
As to `Cn1ccc(C(=O)NC2CCC23CCN(C(=O)c2cnccn2)CC3)c1` (configuration not stated), the cytotoxicity at 10 µM was -71.4%.
Consider `CN1CCN(Cc2cccnc2)Cc2cccnc21`, for which the cytotoxicity at 10 µM is -76.9%.
To `CC(C)Nc1ncnc2c1CCN(C(=O)Cc1cccs1)CC2` belongs -80.9%.
Take `Cc1cc(C(=O)N2CCCC(O)(CN3CCCC3)C2)ccc1Cl` (configuration not stated): the cytotoxicity at 10 µM worked out at 1.6%.
To `NCCc1nc(N(Cc2cncs2)C2CC2)c2ccccc2n1` belongs -7.15%.
Turning to `Cc1ccc(CN(C)Cc2cc(C3CC3)[nH]n2)c(O)n1`, the cytotoxicity at 10 µM is 4.11%.
For the compound `Cc1n[nH]c(C)c1CNc1nc(-c2ccco2)nc2c1CCNCC2`, the cytotoxicity at 10 µM was -3.43%.
Turning to `O=C(CCN1CCCCO1)NCCSc1cnn[nH]1`, the cytotoxicity at 10 µM stood at 0.956%.
For `CC(=O)N[C@@H](CC(C)C)C(=O)N1CCC(n2cc(C(C)(C)N)nn2)CC1`, the cytotoxicity at 10 µM was -11.7%.
On to `Cc1nc(C(=O)N2CCC(c3nccn3Cc3ccncc3)CC2)cs1`, for which the cytotoxicity at 10 µM was -2.85%.
The same measure for `C=C(C)COc1ccccc1CNCCc1c[nH]cn1`: -2.21%; for `COc1cccc(Cn2ncc(N(C)CCc3ccccc3)cc2=O)c1`: 2.93%.
Regarding `Cc1cccnc1CN1CCN(C(=O)CCn2ccccc2=O)CC1`, the cytotoxicity at 10 µM was determined as 3.34%.
Take `Cc1cnccc1N1CCN(C(=O)CCCN2CCCCC2)CC1`: the cytotoxicity at 10 µM came to 0.0879%.
With `Cc1cc(C[C@@H]2COC[C@@H]2NC(=O)CN2CCOC2=O)on1`, the cytotoxicity at 10 µM is -0.6%.
As for `CCn1c(N)nc2cc(C(=O)NCCc3sccc3C)cnc21`, the cytotoxicity at 10 µM is -23.3%.
Regarding `Cc1ccccc1N1CCCN(C(=O)CCCS(N)(=O)=O)CC1`, the cytotoxicity at 10 µM was -16%.
The same measure for `COc1ccccc1Oc1ncccc1CNC(=O)C(C)N1CCCC1` (configuration not stated): -5.39%; for `Cc1cc(CC(=O)N2CCCC2c2nc(C(C)C)no2)on1` (configuration not stated): -25.9%.
For `CO[C@H]1CN(C(=O)c2ccc3oc(C)cc3c2)CC[C@@]12CCCO2`, the cytotoxicity at 10 µM was 0.153%.
`CC1CN(CC(=O)Nc2ccncc2)CCN1c1nccs1` (configuration not stated): the cytotoxicity at 10 µM stood at 29.5%.
Regarding `Cc1nn(C)c(C)c1NC(=O)CN1CCN(c2nccs2)C(C)C1` (configuration not stated), the cytotoxicity at 10 µM is -5.55%.
As to `CCCc1noc(CN2CCC(c3ccnn3CCO)CC2)n1`, the cytotoxicity at 10 µM is -19.9%.
Consider `CC(c1cc(F)ccc1F)N(C)C(=O)NCc1ccnc(N(C)C)c1` (configuration not stated), for which the cytotoxicity at 10 µM is -16.8%.
For the compound `Cc1nnc2n1CCN(C(=O)c1ccnc(N(C)C)c1)C2`, the cytotoxicity at 10 µM is -16.2%.
Turning to `Cc1cc(C)n(CC2CCCN2C(=O)c2c(C)noc2C)n1` (configuration not stated), the cytotoxicity at 10 µM was -13.8%.
Consider `O=C(NCCNc1ncccn1)C1CC(=O)N(C2CCCC2)C1` (configuration not stated), for which the cytotoxicity at 10 µM was -16.2%.
In the case of `Cc1cnn(CC2CN(Cc3cccc(C(=O)N(C)C)c3)CCO2)c1` (configuration not stated), the cytotoxicity at 10 µM is -1.73%.
The same measure for `COc1cc(CCC(=O)NCC2CCCN2C)ccc1OCC(F)(F)F` (configuration not stated): -5.99%; for `O=C(CCNCC(F)(F)F)N1CCC(Nc2cccnn2)CC1`: -1.5%; for `CSc1nccn1-c1cccc(C(=O)NCC2CC2)c1`: -10.6%.
With `COCCN1CCC(NC(=O)C2(c3cc(C)cc(C)c3)CC2)CC1`, the cytotoxicity at 10 µM is -4.37%.
For the compound `CC(C)c1nc2c(n1C)CCN(Cc1nc(-c3cccs3)no1)C2`, the cytotoxicity at 10 µM was -10.1%.
For `CCC1c2ccsc2CCN1C(=O)NCc1cc[nH]n1` (configuration not stated), the cytotoxicity at 10 µM is -8.88%.
To `Cc1nc(C)n(CC2CCCN(CC(=O)Nc3c(C)n[nH]c3C)C2)n1` (configuration not stated) belongs 0.813%; to `Cc1n[nH]c(C)c1NC(=O)CN1CCCC(CNC(=O)C(C)(C)C)C1` (configuration not stated), -4.64%.
As for `CN1CCOC(CNCc2cccc(OCC(F)(F)F)c2)C1` (configuration not stated), the cytotoxicity at 10 µM was -6.44%.
Take `O=C(Cc1c[nH]c2ccccc12)N1CCC(Nc2cccnn2)CC1`: the cytotoxicity at 10 µM is -5.08%.
In the case of `Cc1cc(C(=O)NCC(C)N2CCc3ccccc32)no1` (configuration not stated), the cytotoxicity at 10 µM was -8.8%.
Turning to `O=C1CCCN1Cc1ncn2c1CN(Cc1cccs1)CCC2`, the cytotoxicity at 10 µM was -84.1%.
Turning to `Cn1ccnc1CN1CCC2(CCCN2c2ncccn2)CC1`, the cytotoxicity at 10 µM was found to be 7.55%.
To `c1cnc(N2CCO[C@H]3[C@H](OCC4CCOCC4)CC[C@@H]32)nc1` belongs 4.55%; to `COc1cc(N2CCC3(CCCN3Cc3ccn(C)n3)CC2)ncn1`, 4.89%.
For the compound `Cc1noc(C)c1CN1CC[C@@H]2O[C@H](COCC(C)C)CC[C@@H]21`, the cytotoxicity at 10 µM is 8.28%.
For `Brc1ccc(CNCc2nnc3n2CCCCC3)s1`, the cytotoxicity at 10 µM is -0.254%.
On to `Cc1nc(CN2CCN(Cc3ccoc3)Cc3cccnc32)cs1`, for which the cytotoxicity at 10 µM is -5.25%.
The same measure for `CC(C)NC(=O)N1CCc2ncc(CN3CCOCC3)n2CC1`: 6.28%; for `Cc1noc(C)c1CN1CCn2c(CN3CCN(C)CC3)cnc2C1`: 8.98%.
Turning to `Fc1ccc(CN2CCC3(CCN(Cc4nccs4)CC3)C2)cc1`, the cytotoxicity at 10 µM was determined as 5.04%.
As for `CC(C)NC(=O)CC1COC2(CCN(Cc3ccccc3)CC2)C1` (configuration not stated), the cytotoxicity at 10 µM is 6.38%.
As for `Cc1ccc(N2CC[C@H]3O[C@@H](C(=O)NCc4ccco4)CC[C@H]32)nn1`, the cytotoxicity at 10 µM was determined as 2.03%.
As to `COCCN1CCCn2cnc(CN(C)C(C)C)c2C1`, the cytotoxicity at 10 µM was determined as 6.53%.
For `O=C(NCc1cccnc1)[C@@H]1C[C@H]2[C@H](CCN2c2ncc(F)cn2)O1`, the cytotoxicity at 10 µM is -85.3%.
For the compound `N#Cc1cccc(CN2CC[C@@H]3[C@@H]2CC(=O)N3CCN2CCCC2)c1`, the cytotoxicity at 10 µM is -84.4%.
In the case of `c1cnc(N2CCC3(CCN(Cc4ccncc4)CC3)CC2)nc1`, the cytotoxicity at 10 µM was -1.85%.
As to `O=C1NC2(CCN(CCO)CC2)CC1c1ccccc1` (configuration not stated), the cytotoxicity at 10 µM was -3.83%.
As to `O=C(Cc1cccs1)N1CCC2(CC1)COCCN2CC1CC1`, the cytotoxicity at 10 µM was determined as 4.98%.
As for `CS(=O)(=O)N1C[C@H]2CC[C@@H](C1)N(C(=O)Cn1nc3ccccc3n1)C2`, the cytotoxicity at 10 µM turned out to be 10.8%.
Consider `CN(C)C(=O)N1C[C@H]2CC[C@@H](C1)N(Cc1ccc3nsnc3c1)C2`, for which the cytotoxicity at 10 µM is -6.69%.
